Our source for the MIC and IC50 values is ChEMBL document CHEMBL3797058, “Sorazolons, Carbazole Alkaloids from Sorangium cellulosum Strain Soce375” (J Nat Prod, 2016).

The test system of test [1] is Staphylococcus aureus. Description: Antimicrobial activity against Staphylococcus aureus Newman by serial dilution method. The format is functional. An outline of the steps: (§1)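 MIC by serial dilution (150 μL) in 96-well tissue-culture plates; 20 μL aliquots of compound at 1 mg/mL tested; methanol as negative control.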
Test [2] has as its system Micrococcus luteus. Put plainly: Antimicrobial activity against Micrococcus luteus DSM 1790 by serial dilution method. It is filed as functional. An outline of the steps: as §1
The subject of test [3] is Mycolicibacterium smegmatis. Put plainly: Antimicrobial activity against Mycobacterium smegmatis ATCC 700084 by serial dilution method. It is filed as functional, organism-based. An outline of the steps: as §1
The test system of test [4] is Bacillus subtilis. Description: Antimicrobial activity against Bacillus subtilis DSM 10 by serial dilution method. It is filed as functional. An outline of the steps:
as §1

Test [5] has as its system Escherichia coli. Put plainly: Antimicrobial activity against Escherichia coli DSM 1116 by serial dilution method. The format is functional, organism-based. Put shortly: as §1
The subject of test [6] is Escherichia coli. Description: Antimicrobial activity against Escherichia coli TolC by serial dilution method. It is filed as functional. An outline of the steps: as §1
In test [7] the test system is Pseudomonas aeruginosa. Description: Antimicrobial activity against Pseudomonas aeruginosa PA14 by serial dilution method. The format is functional. Put shortly:
as §1

Test [8] relates to Wickerhamomyces anomalus. Description: Antimicrobial activity against Wickerhamomyces anomalus DSM 6766 by serial dilution method. It is filed as functional, organism-based. An outline of the steps:
as §1

In test [9] the test system is Candida albicans. Description: Antimicrobial activity against Candida albicans DSM 1665 by serial dilution method. It is filed as functional, organism-based. An outline of the steps:
as §1

Test [10] relates to Mucor hiemalis. Description: Antimicrobial activity against Mucor hiemalis DSM 2656 by serial dilution method. It is filed as functional. An outline of the steps: as §1
Test [11] has as its system L929. Description: Cytotoxicity against mouse L929 cells. The format is cell-based. Put shortly: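 Mouse fibroblast L929 cells exposed to 3.0 μL of each compound; MIC determined by serial dilution (60 μL) in 96-well tissue-culture plates.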
The mark [12] stands for this setting: Mus musculus, L929, read-out: IC50.

≈ marks a conversion by molar mass, not a printed value. Calls of active or inactive are those of the source. No cut-off for these calls is given here.

The term MIC denotes the lowest concentration that inhibits growth of the organism. One may read the IC50 as the point on the concentration scale where inhibition reaches its midpoint. On to `C[C@@]1(O)C(=O)C(=O)c2c([nH]c3ccccc23)[C@@]1(C)O`, for which the MIC result in test [1], in test [2], in test [3], in [4], in test [5] and in test [6] was “inactive” in each case. Further, the MIC entry in [7], in test [8], in [9] and in test [10] was “inactive” throughout. Further, the IC50 entry in test [11] (l929) was “Not Active”.

As for `C[C@@]1(O)C(=O)[C@H]([C@H]2C(=O)[C@@](C)(O)[C@](C)(O)c3[nH]c4ccccc4c32)c2c([nH]c3ccccc23)[C@@]1(C)O`, the MIC entry in test [1], in test [2], in test [3], in [4], in test [5] and in [6] was “inactive” throughout. Further, the MIC result in test [7], in test [8], in test [9] and in [10] was “inactive” in each case. Also, in [11] (l929), the IC50 result was “Not Active”.

Regarding `Cc1c(O)cc2c([nH]c3ccccc32)c1C`, the MIC in [1] worked out at 33.3 µg/mL (≈ 158 µM); in test [2], 33.3 µg/mL (≈ 158 µM); in test [4], 16.6 µg/mL (≈ 78.6 µM); in [6], 67 µg/mL (≈ 317 µM). Besides, the MIC result in test [3], in test [5], in [7], in test [8], in test [9] and in [10] was “inactive” in each case. Moreover, the IC50 in test [11] (setting [12]) amounted to 85.2 µM.

With `CO[C@]1(C)c2[nH]c3ccccc3c2C(=O)C(=O)[C@@]1(C)O`, the MIC in test [1] came out at 16.6 µg/mL (≈ 60.7 µM); in test [2], 16.6 µg/mL (≈ 60.7 µM); in test [4], 8.3 µg/mL (≈ 30.4 µM). The MIC result in test [3], in [5], in test [6], in test [7], in [8] and in test [9] was “inactive” throughout. In addition, the MIC result in test [10] is “inactive”. In test [11] (setting [12]), the IC50 was found to be 76.8 µM.

Take `Cc1c(O)c(-c2c(O)c(C)c(C)c3[nH]c4ccccc4c23)c2c([nH]c3ccccc32)c1C`: the minimum inhibitory concentration (MIC) was 16.6 µg/mL (≈ 39.5 µM) in [1]; 16.6 µg/mL (≈ 39.5 µM) in test [2]; 16.6 µg/mL (≈ 39.5 µM) in test [4]; 33.3 µg/mL (≈ 79.2 µM) in [6]; 67 µg/mL (≈ 159 µM) in test [10]. The MIC entry in test [3], in [5], in [7], in test [8] and in test [9] was “inactive” in each case. For the same molecule, in test [11] (setting [12]), the IC50 was determined as 4.99 µM.

For the molecule `C[C@@]1(O)C(=O)Cc2c([nH]c3ccccc23)[C@@]1(C)O`, the MIC entry in [1], in test [2], in test [3], in test [4], in test [5] and in [6] was “inactive” each time. In addition, the MIC entry in test [7], in test [8], in [9] and in [10] was “inactive” in each case. The IC50 result in [11] (l929) is reported as “Not Active”.

With `C=C1c2[nH]c3ccccc3c2C[C@@H](O)[C@@]1(C)O`, the MIC result in [1], in test [2], in [3], in test [4], in test [5] and in test [6] was “inactive” each time. In addition, the MIC entry in test [7], in [8], in [9] and in test [10] was “inactive” throughout. The IC50 entry in test [11] (l929) is recorded as “Not Active”.

Consider `CO[C@]1(C)c2[nH]c3ccccc3c2CC(=O)[C@@]1(C)O`, for which the MIC result in test [1], in test [2], in [3], in test [4], in [5] and in [6] was “inactive” each time. In addition, the MIC result in test [7], in test [8], in test [9] and in [10] was “inactive” throughout. Also, the IC50 entry in test [11] (l929) was “Not Active”.

As for `Cc1ccc2c([nH]c3ccccc32)c1C=O`, the MIC result in test [1], in [2], in test [3], in [4], in test [5] and in test [6] was “inactive” each time. Further, the MIC entry in [7], in test [8], in test [9] and in test [10] was “inactive” each time. The IC50 entry in test [11] (l929) was “Not Active”.
